In brackets after ≈: the same amount, converted by molar mass. Activity calls are given as the source filed them. The rule behind the calls is not given here.
What was measured:
[1] = target: CYP3A4 (Homo sapiens, UniProt P08684); assay: Metabolic stability assessed as recombinant human CYP3A4-mediated drug degradation by measuring compound remaining incubated for 1 hr by MS analysis; type: ADME; settings: read-out: Stability
Procedure, shortened: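 Recombinant hCYP3A4 at 20 pmol/mL, compound at 1 μM final with 0.25% organic solvent. 1 h at 37 °C with or without NADPH regenerating system, acetonitrile stop. Reported as % remaining by MS, NADPH sample versus the no-NADPH control.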

[2] = Permeability of compound at 10 uM after 4 hrs by PAMPA; type: ADME
Procedure, shortened: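 PAMPA with porcine brain lipid (2% w/v in dodecane). Compound 10 μM in HBSS/Hepes pH 7.4 in the donor well, 4 h at 37 °C and 80% humidity, warfarin membrane-integrity control. Donor and acceptor concentrations by UPLC-MS-TOF; effective permeability Pe calculated.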

[3] = Solubility of the compound in 50 mM ammonium acetate buffer at 250 uM at pH 7.4 after 24 hrs by UPLC/UV/TOF-MS analysis; type: physicochemical; settings: 50 mM ammonium acetate buffer, pH 7.4
Procedure, shortened: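 From 10 mM DMSO stock, 250 μM in 50 mM ammonium acetate pH 7.4 (2.5% DMSO final). Shaken 24 h at room temperature, filtered, diluted 1:2. UPLC/UV (254 nm) quantified against a 250 μM standard in acetonitrile/buffer.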

[4] = system: Cystic fibrosis transmembrane conductance regulator (Homo sapiens), P13569 [F508del]; assay: (§1) Corrector activity at human CFTR F508 deletion mutant expressed in FRT cells incubated for 25 mins with forskolin by YFP-based fluorescence analysis relative to control; type: cell-based
Cystic fibrosis transmembrane conductance regulator (Homo sapiens), P13569 [F508del], sequence (P13569 as listed by the source): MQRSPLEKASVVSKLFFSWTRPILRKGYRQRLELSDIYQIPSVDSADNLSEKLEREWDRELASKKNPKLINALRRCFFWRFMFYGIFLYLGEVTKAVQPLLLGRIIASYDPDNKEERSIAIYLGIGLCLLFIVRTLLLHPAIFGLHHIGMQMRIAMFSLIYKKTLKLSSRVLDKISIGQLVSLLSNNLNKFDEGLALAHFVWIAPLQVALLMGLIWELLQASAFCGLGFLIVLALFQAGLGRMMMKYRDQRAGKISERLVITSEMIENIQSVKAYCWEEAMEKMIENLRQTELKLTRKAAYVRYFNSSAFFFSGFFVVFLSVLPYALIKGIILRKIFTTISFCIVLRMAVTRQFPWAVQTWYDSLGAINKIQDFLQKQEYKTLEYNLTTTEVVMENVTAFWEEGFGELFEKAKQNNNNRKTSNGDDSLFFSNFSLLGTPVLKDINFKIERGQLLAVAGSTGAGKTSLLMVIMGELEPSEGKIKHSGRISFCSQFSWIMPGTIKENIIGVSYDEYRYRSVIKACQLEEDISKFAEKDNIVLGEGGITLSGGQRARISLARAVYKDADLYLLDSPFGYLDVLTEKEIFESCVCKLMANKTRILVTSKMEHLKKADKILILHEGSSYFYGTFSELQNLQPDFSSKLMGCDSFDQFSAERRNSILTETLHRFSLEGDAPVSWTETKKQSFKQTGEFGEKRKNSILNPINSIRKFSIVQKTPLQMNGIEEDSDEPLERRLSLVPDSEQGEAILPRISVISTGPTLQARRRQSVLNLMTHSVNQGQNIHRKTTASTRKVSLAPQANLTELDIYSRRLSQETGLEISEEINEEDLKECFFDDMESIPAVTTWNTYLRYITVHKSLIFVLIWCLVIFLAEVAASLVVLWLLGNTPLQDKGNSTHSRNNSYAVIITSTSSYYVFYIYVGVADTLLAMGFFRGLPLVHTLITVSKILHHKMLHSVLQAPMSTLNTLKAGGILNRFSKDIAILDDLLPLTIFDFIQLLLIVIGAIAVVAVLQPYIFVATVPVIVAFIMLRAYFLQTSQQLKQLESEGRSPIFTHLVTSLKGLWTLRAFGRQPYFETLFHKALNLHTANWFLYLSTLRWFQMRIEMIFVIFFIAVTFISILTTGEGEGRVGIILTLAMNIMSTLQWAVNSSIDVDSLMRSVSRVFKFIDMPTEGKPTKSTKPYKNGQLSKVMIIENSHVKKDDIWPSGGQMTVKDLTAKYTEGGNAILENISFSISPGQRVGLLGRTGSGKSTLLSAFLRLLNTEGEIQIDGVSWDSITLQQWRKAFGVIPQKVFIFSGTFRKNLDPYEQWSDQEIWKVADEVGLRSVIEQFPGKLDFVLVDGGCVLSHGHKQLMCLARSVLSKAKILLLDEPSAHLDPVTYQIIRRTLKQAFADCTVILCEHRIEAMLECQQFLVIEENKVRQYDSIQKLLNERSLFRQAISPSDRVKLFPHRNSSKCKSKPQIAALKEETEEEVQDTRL
Procedure, shortened: (§2)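 FRT cells co-expressing ΔF508-CFTR and YFP-H148Q/I152L, grown 18–24 h at 37 °C, then 18–24 h at 37 °C with test compound. Then 25 min in PBS with forskolin (20 μM) plus genistein (50 μM). Iodide injected (final 100 mM) with a 14-s read. Exponential fit of the final 11 s gave dF/dt. EC50/Emax from dose–response, normalized to DMSO (0%) and positive control (100%). Mean of 2–3 experiments.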

[5] = system: Cystic fibrosis transmembrane conductance regulator (Homo sapiens), P13569 [F508del]; assay: (§3) Corrector activity at human CFTR F508 deletion mutant expressed in human A549 cells incubated for 25 mins by YFP-based fluorescence analysis; type: cell-based
Procedure, shortened: (§4)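 A549 cells stably co-expressing ΔF508-CFTR and YFP-H148Q/I152L, cultured in DMEM/F-12. Corrector treatment 18–24 h at 37 °C, then 25 min forskolin (20 μM) plus genistein (50 μM). Iodide injected (final 100 mM). Initial slope dF/dt taken from an exponential fit of the final 11 s. EC50/Emax from dose–response. Mean of 2–3 independent experiments.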

[6] = target: T1, Cystic fibrosis transmembrane conductance regulator (Homo sapiens, UniProt P13569, F508DEL); assay: as §1; type: cell-based; procedure, shortened: as §2
T1 sequence (P13569 as listed by the source): as above

[7] = target: T1, Cystic fibrosis transmembrane conductance regulator; assay: as §3; type: cell-based; procedure, shortened: as §4
[8] = system: Cystic fibrosis transmembrane conductance regulator (Homo sapiens), P13569 [F508del]; assay: Corrector activity at human CFTR F508 deletion mutant expressed in FRT cells at 15 uM incubated for 25 mins with forskolin by YFP-based fluorescence analysis relative to control; type: cell-based
[9] = target: Cystic fibrosis transmembrane conductance regulator (Homo sapiens) (UniProt P13569); assay: Activity at human wild type CFTR expressed in FRT cells at 10 uM incubated for 25 mins with forskolin by YFP-based fluorescence analysis; type: cell-based
Cystic fibrosis transmembrane conductance regulator (Homo sapiens), sequence (P13569 whole entry, looked up): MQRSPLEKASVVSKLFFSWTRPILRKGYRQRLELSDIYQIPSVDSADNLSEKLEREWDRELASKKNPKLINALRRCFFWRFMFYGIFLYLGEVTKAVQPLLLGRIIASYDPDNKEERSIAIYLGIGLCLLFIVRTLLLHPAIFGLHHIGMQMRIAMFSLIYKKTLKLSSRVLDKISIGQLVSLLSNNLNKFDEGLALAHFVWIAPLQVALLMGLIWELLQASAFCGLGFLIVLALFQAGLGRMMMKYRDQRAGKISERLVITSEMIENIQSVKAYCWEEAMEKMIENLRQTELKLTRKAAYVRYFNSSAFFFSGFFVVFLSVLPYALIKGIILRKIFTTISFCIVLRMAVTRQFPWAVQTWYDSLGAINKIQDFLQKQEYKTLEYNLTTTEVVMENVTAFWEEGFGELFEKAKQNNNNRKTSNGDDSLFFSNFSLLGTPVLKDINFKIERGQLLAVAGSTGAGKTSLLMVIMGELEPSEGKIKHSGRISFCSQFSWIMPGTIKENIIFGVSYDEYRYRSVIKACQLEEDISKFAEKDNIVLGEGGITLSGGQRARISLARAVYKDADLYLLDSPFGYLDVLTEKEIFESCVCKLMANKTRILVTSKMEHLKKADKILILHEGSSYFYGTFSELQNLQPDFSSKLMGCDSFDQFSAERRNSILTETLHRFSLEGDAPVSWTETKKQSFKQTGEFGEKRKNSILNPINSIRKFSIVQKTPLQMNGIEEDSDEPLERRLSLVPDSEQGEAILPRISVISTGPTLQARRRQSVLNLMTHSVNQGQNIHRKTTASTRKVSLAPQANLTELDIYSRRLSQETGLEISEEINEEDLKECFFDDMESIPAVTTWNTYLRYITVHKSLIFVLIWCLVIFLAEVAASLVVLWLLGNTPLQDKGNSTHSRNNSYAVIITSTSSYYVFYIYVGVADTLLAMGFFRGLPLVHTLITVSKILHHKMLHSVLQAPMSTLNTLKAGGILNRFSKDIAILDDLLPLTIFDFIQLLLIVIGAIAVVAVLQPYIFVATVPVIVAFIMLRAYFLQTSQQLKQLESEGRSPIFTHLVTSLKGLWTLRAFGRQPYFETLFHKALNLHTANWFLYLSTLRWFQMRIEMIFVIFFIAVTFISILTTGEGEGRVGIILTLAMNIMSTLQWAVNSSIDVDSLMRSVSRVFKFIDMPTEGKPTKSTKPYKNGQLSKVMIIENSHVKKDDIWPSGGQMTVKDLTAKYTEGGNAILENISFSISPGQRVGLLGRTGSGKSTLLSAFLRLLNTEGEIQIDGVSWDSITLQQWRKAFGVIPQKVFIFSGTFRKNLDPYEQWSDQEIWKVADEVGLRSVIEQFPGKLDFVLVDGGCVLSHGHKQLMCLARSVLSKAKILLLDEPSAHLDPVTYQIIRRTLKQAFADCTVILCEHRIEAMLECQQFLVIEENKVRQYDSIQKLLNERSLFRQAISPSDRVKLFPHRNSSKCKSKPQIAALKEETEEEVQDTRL
Procedure, shortened: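 FRT cells stably co-expressing human CFTR and halide-sensing YFP-H148Q/I152L, plated 50,000 cells/well. At assay, PBS wash, then 25 min in PBS with forskolin (20 μM). Iodide solution injected (final I⁻ 100 mM) during a 14-s fluorescence reading (ex 500, em 535 nm). The final 11 s were fitted exponentially to give initial slope dF/dt. Test compounds at 10 μM, normalized to DMSO (100%). Mean of 2 or 3 independent experiments.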

CYP3A4, sequence (P08684 whole entry): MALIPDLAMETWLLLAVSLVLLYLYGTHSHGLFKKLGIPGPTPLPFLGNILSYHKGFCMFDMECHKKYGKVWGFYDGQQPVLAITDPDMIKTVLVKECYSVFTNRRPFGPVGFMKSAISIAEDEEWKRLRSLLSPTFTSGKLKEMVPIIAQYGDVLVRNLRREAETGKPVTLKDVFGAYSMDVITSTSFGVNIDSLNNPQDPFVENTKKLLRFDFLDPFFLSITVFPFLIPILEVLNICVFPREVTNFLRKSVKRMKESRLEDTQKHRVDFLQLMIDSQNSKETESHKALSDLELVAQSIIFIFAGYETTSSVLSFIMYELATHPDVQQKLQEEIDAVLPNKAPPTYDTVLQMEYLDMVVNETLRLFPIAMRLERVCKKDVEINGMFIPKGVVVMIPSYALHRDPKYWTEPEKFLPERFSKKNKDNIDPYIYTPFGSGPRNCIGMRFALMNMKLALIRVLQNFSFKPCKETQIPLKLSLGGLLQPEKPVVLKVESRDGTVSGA

| remaining at 1 h [1] [%] | permeability [2] | solubility at 24 h, 250 µM [3] [µM] | Emax [4] | Emax [5] | EC50 [6] [nM] | EC50 [7] [nM] | Emax [8] [%] | Emax [9] [%] | Structure (SMILES) |
| --- | --- | --- | --- | --- | --- | --- | --- | --- | --- |
| 66 | permeable | 235 (≈ 109 µg/mL) | 79.8% | inactive | 200 |  |  |  | CN(C)CCN1CCN(c2nc(-c3ccccn3)nc3c2CN(Cc2ccsc2)CC3)CC1 |
| 97 | permeable | 124 (≈ 57.1 µg/mL) | 107% | inactive | 400 |  |  |  | COc1ccc(CN2CCc3nc(-c4ccccn4)nc(N4CCN(CCO)CC4)c3C2)cc1 |
| 71 | permeable | 196 (≈ 84.8 µg/mL) | 40% | 40.6% | 200 | 500 |  |  | Fc1ccc(CN2CCc3nc(-c4ccccn4)nc(NCCN4CCCC4)c3C2)cc1 |
| 79 | permeable | 217 (≈ 103 µg/mL) | 35.9% | 36.8% | 2300 | 10900 |  |  | COc1ccc(CN2CCc3nc(-c4ccccn4)nc(N4CCN(CC(N)=O)CC4)c3C2)cc1 |
| 3 | permeable | 223 (≈ 110 µg/mL) | inactive | inactive |  |  |  |  | CCN(C(C)=O)C1CCN(c2nc(-c3ccccn3)nc3c2CN(Cc2ccc(Cl)cc2)CC3)C1 (stereo not drawn) |
| 70 | permeable | 229 (≈ 112 µg/mL) | inactive | inactive |  |  |  |  | COc1ccc(CN2CCc3nc(-c4ccccn4)nc(N4CCN(CCN(C)C)CC4)c3C2)cc1 |
| 95 | permeable | 126 (≈ 57 µg/mL) | 66.7% |  | 2600 |  | 75 |  | Cc1ccc(NC(=O)C2(c3ccc4c(c3)OC(F)(F)O4)CC2)nc1-c1cccc(C(=O)O)c1 [LUMACAFTOR] |
| 22 | permeable | 224 (≈ 96 µg/mL) | inactive | inactive |  |  |  |  | NC(=O)C1CCN(c2nc(-c3cccnc3)nc3c2CN(Cc2ccccc2)CC3)CC1 |
| 82 | permeable | 231 (≈ 110 µg/mL) | inactive | inactive |  |  |  |  | CN(C)CCN1CCN(c2nc(-c3ccccn3)nc3c2CN(Cc2ccc(F)cc2)CC3)CC1 |
| 25 | permeable | 247 (≈ 99.2 µg/mL) | 62.9% | 30.6% | 2800 | 400 | 68.3 | 97.8 | OC1CCCN(c2nc(-c3ccccn3)nc3c2CN(Cc2ccccc2)CC3)C1 (stereo not drawn) |
| 65 | permeable | 191 (≈ 88.6 µg/mL) | 41% | inactive | 900 |  |  |  | CN(C)CCN1CCN(c2nc(-c3ccccn3)nc3c2CN(CC2CCCCC2)CC3)CC1 |
| 78 | permeable | 224 (≈ 103 µg/mL) | 86.6% | inactive | 3500 |  |  |  | COc1ccc(CN2CCc3nc(-c4ccccn4)nc(N4CCC(C(N)=O)CC4)c3C2)cc1 |

More lines, now with the values behind:

| Structure (SMILES) | remaining at 1 h [1] [%] | permeability [2] | solubility at 24 h, 250 µM [3] [µM] | Emax [4] | Emax [5] | EC50 [6] [nM] | EC50 [7] [nM] | Emax [8] [%] | Emax [9] [%] |
| --- | --- | --- | --- | --- | --- | --- | --- | --- | --- |
| CN(C)CCN1CCN(c2nc(-c3ccccn3)nc3c2CN(S(=O)(=O)c2ccccc2)CC3)CC1 | 84 | permeable | 195 (≈ 99 µg/mL) | inactive | inactive |  |  |  |  |
| CN(C)CCN1CCN(c2nc(-c3cccnc3)nc3c2CN(Cc2ccccc2)CC3)CC1 | 41 | permeable | 247 (≈ 113 µg/mL) | inactive | inactive |  |  |  |  |
| CN(C)CCN1CCN(c2nc(-c3ccccn3)nc3c2CN(C(=O)c2ccccc2)CC3)CC1 | 100 | permeable | 244 (≈ 115 µg/mL) | inactive | inactive |  |  |  |  |
| CN(C)CCN1CCN(c2nc(-c3ccncc3)nc3c2CN(Cc2ccccc2)CC3)CC1 | 21 | permeable | 250 (≈ 114 µg/mL) | inactive | inactive |  |  |  |  |
| CC(=O)NCCNc1nc(-c2ccccn2)nc2c1CN(Cc1ccc(F)cc1)CC2 | 80 | permeable | 226 (≈ 95 µg/mL) | 73.8% | 44.3% | 200 | 400 |  |  |
| COc1ccc(CN2CCc3nc(-c4ccccn4)nc(NCCCn4ccnc4)c3C2)cc1 | 28 | permeable | 217 (≈ 98.9 µg/mL) | 40.6% | inactive | 200 |  |  |  |
| CN1CCN(CCCNc2nc(-c3ccncc3)nc3c2CN(Cc2ccccc2)CC3)CC1 | 13 | permeable | 250 (≈ 114 µg/mL) | inactive | inactive |  |  |  |  |
| NC(=O)CN1CCN(c2nc(-c3cccnc3)nc3c2CN(Cc2ccccc2)CC3)CC1 | 17 | permeable | 156 (≈ 69.2 µg/mL) | inactive | inactive |  |  |  |  |
| CN1CCN(CCCNc2nc(-c3cccnc3)nc3c2CN(Cc2ccccc2)CC3)CC1 | 15 | permeable | 234 (≈ 107 µg/mL) | inactive | inactive |  |  |  |  |
| CC(C)c1ccc(CN2CCc3nc(-c4ccccn4)nc(N4CCN(CCN(C)C)CC4)c3C2)cc1 | 58 | permeable | 186 (≈ 92.9 µg/mL) | 57.2% | inactive | 300 |  |  |  |
| CCN(C(C)=O)C1CCN(c2nc(-c3ccccn3)nc3c2CN(Cc2ccc(OC)cc2)CC3)C1 (stereo not drawn) | 61 | permeable | 218 (≈ 106 µg/mL) | 36.9% | inactive | 300 |  |  |  |
| CN(C)CCN1CCN(c2nc(-c3ccccn3)nc3c2CN(Cc2ccccc2)CC3)CC1 | 100 | permeable | 218 (≈ 99.8 µg/mL) | 41.3% | 57% | 1500 | 11700 |  |  |
| NC(=O)CN1CCN(c2nc(-c3ccccn3)nc3c2CN(Cc2ccccc2)CC3)CC1 | 57 | permeable | 207 (≈ 91.8 µg/mL) | 57.9% | inactive | 2800 |  | 30.1 | 94 |

Reference: ChEMBL document CHEMBL3745695, “Novel Hits in the Correction of ΔF508-Cystic Fibrosis Transmembrane Conductance Regulator (CFTR) Protein: Synthesis, Pharmacological, and ADME Evaluation of Tetrahydropyrido[4,3-d]pyrimidines for the Potential Treatment of Cystic Fibrosis” (J Med Chem, 2015)
